Screening results deposited in PubChem by several laboratories.
ARFGAP1 inhibitor – inhibitors of rat ARFGAP1 GAP activity, primary screen, biochemical, fluorescence polarization, GDP tracer | Arfgap1-stimulated ARF1 GTP hydrolysis, GDP FP detection | inhibition, % at 16.5 µM | 360,000 compounds, 0.26% hits;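 active means inhibition above a per-plate limit, mean inhibition of low control wells plus 3 SD, cut at about 25% in these data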;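 further: 0% = DMSO wells with enzyme and 100% = wells lacking Arfgap1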
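Assay system: purified rat His6-Arfgap1 residues 1-136 (GAP domain); Reagent: human Δ17 ARF1 bound to GTP; Dosing: 16.5 µM single point, 1.26% DMSO; Times: GTP hydrolysis reaction 2 h at 25 °C; Signal: FP, GDP Alexa 633 tracer displaced from anti-GDP antibody, 620/688 nm; Measure: % inhibition from polarization.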
ASAP1 inh – inhibitors of human ASAP1 ArfGAP activity, primary screen, biochemical, fluorescence polarization; ASAP1-stimulated ARF1 GTP hydrolysis, GDP FP detection; inhibition, % at 16.5 µM; 360,000 compounds, 0.19% hits; in the data active means inhibition above about 25%;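 further: 0% = vehicle with enzyme and substrate and 100% = no enzyme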
CASP6 VEID inh – human caspase-6 inhibitors, primary screen, biochemical, VEID-R110 fluorescence, single point, set 2 | P55212 | purified caspase-6, Z-VEID-R110 cleavage fluorescence | inhibition, % at 12.5 µM | 350,000 compounds, 0.53% hits;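 active means mean inhibition across replicates at least about 35%, with every replicate also reaching that limit, limit read from the data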;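 further: 0% = median of neutral control wells and 100% = no fluorescence left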
Target sequence (P55212 24-179 limits assumed): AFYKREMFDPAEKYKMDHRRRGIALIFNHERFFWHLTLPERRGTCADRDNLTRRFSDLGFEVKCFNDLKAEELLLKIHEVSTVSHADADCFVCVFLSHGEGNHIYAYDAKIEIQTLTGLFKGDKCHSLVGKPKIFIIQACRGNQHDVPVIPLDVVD
Target sequence (P55212 194-293 limits assumed): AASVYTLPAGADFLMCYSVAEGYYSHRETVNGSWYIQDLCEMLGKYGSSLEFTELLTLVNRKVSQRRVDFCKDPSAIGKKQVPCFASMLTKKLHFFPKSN
LEDGF integ inh – blockers of LEDGF/p75-dependent integrase strand transfer – biochemical, TR-FRET, high throughput, primary screen. 370,000 compounds, 0.64% hits. HIV-1 integrase (with human LEDGF/p75). AID 743269, 2014. TR-FRET IN-LEDGF/p75 DNA integration, Eu/Cy5. inhibition, % at 3.7 µM;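 active means inhibition above the screen-wide mean plus 3 SD, cut at about 13% in these data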;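 further: signal is the Cy5 over europium emission ratio at 671 and 618 nm; 0% = plate median of compound wells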
TDP2 inh – human TDP2 enzyme inhibitors, primary screen, biochemical, epi absorbance, recombinant enzyme | Tyrosyl-DNA phosphodiesterase 2 (Homo sapiens), O95551 | AID 720702, 2013 | T5PNP hydrolysis, p-nitrophenol absorbance 415 nm | inhibition, % at 12.8 µM | 370,000 compounds, 0.34% hits;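 active means inhibition above the mean of all tested compounds plus 3 SD, set per campaign, cut at about 25% in these data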;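 further: 0% = DMSO with enzyme and 100% = buffer with substrate but no TDP2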
Target sequence (O95551 whole entry, looked up): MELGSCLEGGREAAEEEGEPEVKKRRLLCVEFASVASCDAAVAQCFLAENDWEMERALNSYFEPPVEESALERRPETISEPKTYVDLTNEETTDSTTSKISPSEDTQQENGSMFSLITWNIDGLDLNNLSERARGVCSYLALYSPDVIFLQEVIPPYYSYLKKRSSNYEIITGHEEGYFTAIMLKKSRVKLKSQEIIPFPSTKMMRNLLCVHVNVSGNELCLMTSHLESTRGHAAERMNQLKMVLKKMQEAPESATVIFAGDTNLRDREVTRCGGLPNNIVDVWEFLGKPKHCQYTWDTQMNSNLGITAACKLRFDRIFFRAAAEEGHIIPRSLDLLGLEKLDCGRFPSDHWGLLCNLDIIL
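System: recombinant human TDP2 / Amount: 120 nM TDP2 per well / Also added: 5 mM T5PNP chromogenic substrate / Doses: 12.8 µM single point, 1% DMSO / Incubation: 2 h at 37 °C / Detection: p-Nitrophenol epi absorbance / Evaluation: % inhibition relative to enzyme-containing and enzyme-free wells / Repeats: singlicate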
IN multimer act – HIV-1 IN multimer formation enhancers, counter-screen for LEDGF/p75 integration inhibitor project, biochemical, TR-FRET | activation, % at 7.7 µM | AID 1053131, 2014 | shares compounds with LEDGF integ inh | TR-FRET HIV-1 integrase multimerization | 2,000 compounds, 17% hits; in the data active means activation above about 8.9%
TRFRET interf – TR-FRET optical interference artefacts, confirmation, artefact control for LEDGF/p75-dependent integration inhibitor project, biochemical, HIV-1 IN multimerization; shares compounds with LEDGF integ inh; TR-FRET optical interference counterscreen; inhibition, % at 7.7 µM; 2,000 tested, under 10 active; AID 1053135, 2014;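 active means inhibition above the mean over all tested compounds plus 3 SD, which no compound reached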;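 further: 0% = integrase with antibodies and DMSO and 100% = antibodies without integrase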
IN-LEDGF confirm – inhibitors of HIV-1 IN-LEDGF/p75 DNA integration, confirmation, biochemical, TR-FRET | shares compounds with LEDGF integ inh | TR-FRET LEDGF/p75-dependent HIV-1 integration | inhibition, % at 3.7 µM | 2,000 compounds, 36% hits | AID 1053136, 2014; in the data active means inhibition above about 14%
An asterisk follows results filed as active; nt = no result shown. Hits are enriched below; roughly 1.3% of the tested compounds scored in any of these assays.

SMILES | ARFGAP1 inhibitor | ASAP1 inh | CASP6 VEID inh | LEDGF integ inh | TDP2 inh | IN multimer act | TRFRET interf | IN-LEDGF confirm
Oc1c(CN2CCOCC2)cc(CN2CCOCC2)c(O)c1O | 2 | -2 | -6 | 84* | -8 | 5 | -16 | 26*
CC(N=C1NS(=O)(=O)c2ccccc21)C(=O)NCCCc1ccccc1 (stereo unspecified) | 8 | 13 | 7 | -4 | 7 | nt | nt | nt
Cc1cc(-c2csc(NC(=O)c3ccc(=O)[nH]c3)n2)c(C)n1Cc1ccco1 | 12 | -5 | 18 | 63* | -3 | 11* | -58 | 43*
CCC(=O)Nc1ccc2c(c1)OC[C@H](C)N(Cc1ccccc1OC)C[C@@H](C)[C@H](OC)CN(C)C2=O | nt | nt | -3 | nt | nt | nt | nt | nt
O=C1C=C(Nc2ccc(O)cc2)CC(c2ccco2)C1 (stereo unspecified) | -10 | -10 | nt | 4 | -1 | nt | nt | nt
CCCCC(=O)Nc1ccc2c(c1)nc(CCN1CCN(C)CC1)n2C | -2 | 10 | -5 | 82* | -9 | 2 | -9 | 3
Cc1ccnc(NS(=O)(=O)c2ccc(NC(=O)c3ccccc3F)cc2)n1 | 0 | -9 | 1 | 25* | 5 | 1 | -2 | -3
CCCNC(=O)N1CC2(CCN(S(=O)(=O)c3ccc(OC)cc3)CC2)c2c(n(C)c3cc(OC)ccc23)[C@H]1CO | nt | nt | 0 | nt | nt | nt | nt | nt
CC(=O)Oc1ccc2c(=O)oc(-c3ccccc3)nc2c1 | 4 | 14 | 0 | -4 | 1 | nt | nt | nt
CCN(CC)CCCNc1nc2ccccc2c2[nH]c3ccc(OC)cc3c12 | -1 | 3 | -21 | 19* | -8 | 2 | -9 | 34*
OC[C@@H]1CN(CCN2CCOCC2)C[C@H](n2cnc3c(N4CCOCC4)ncnc32)O1 | 8 | 2 | 4 | 2 | -3 | nt | nt | nt
CCN(CC)c1ccc(N=Cc2ccc(N(CC)CC)cc2O)cc1 | -18 | -16 | nt | 15* | 8 | 6 | -22 | -6
CC(=O)N1CCN(c2ccc(NCc3ccco3)cc2)CC1 | 4 | 10 | -1 | 21* | 8 | 4 | -19 | -5
COCCCNC(=O)/C(C#N)=C/c1ccc(OCC(=O)O)c(OC)c1 | -4 | -10 | 41* | 17* | -1 | 23* | -115 | 36*
O=C1NC(=O)C(c2ccccc2[N+](=O)[O-])=C1Nc1ccc(O)c(Cl)c1 | 11 | 5 | 23 | 26* | 18 | 5 | -19 | 1
CCN(C[C@H]1N[C@@](C)(C(=O)OC)[C@H]2C(=O)N(C)C(=O)[C@@H]12)S(=O)(=O)c1ccc(C)cc1 | 14 | 5 | 0 | 34* | -7 | -3 | 12 | -1
COc1cccc(=O)c2c(C)n(CC(=O)c3ccccc3)c(C)c12 | 0 | -1 | -3 | 51* | -1 | 4 | -15 | 7
COc1ccc(Br)cc1/C=c1\sc2nc(-c3ccco3)nn2c1=O | -2 | 9 | nt | 24* | 14 | 3 | -14 | 15*
COc1cccc(-n2c(SCc3cc(=O)oc4cc(O)c(O)cc34)nc3ccccc3c2=O)c1 | -1 | -1 | 15 | 27* | -11 | 14* | -50 | 72*
CN1CCN(CC(=O)NC(=O)NC2CCCCC2)CC1 | 2 | 2 | 0 | 1 | 15 | nt | nt | nt
COC(=O)C1=C(C)N(CCCC(=O)O)C(=O)NC1c1cc2c(cc1[N+](=O)[O-])OCO2 (stereo unspecified) | 6 | 0 | 5 | 27* | 1 | 26* | -94 | 48*
CCC(=O)Nc1ncc2c(n1)CC(c1ccco1)CC2=O (stereo unspecified) | 2 | 0 | nt | 18* | -11 | 3 | -11 | -6
COc1ccccc1C/C(N)=N/OC(=O)COc1cc(C)cc(C)c1C | -3 | 4 | 3 | 5 | -4 | nt | nt | nt
N#CC1=C(N)n2c(s/c(=C\c3ccco3)c2=O)=C(C#N)C1c1ccco1 (stereo unspecified) | 0 | -9 | nt | 38* | -4 | 18* | -91 | 66*
Cc1onc(-c2ccccc2Cl)c1C(=O)N1CCCC1 | 1 | 10 | -3 | 4 | 1 | nt | nt | nt
SMILES | ARFGAP1 inhibitor | ASAP1 inh | CASP6 VEID inh | LEDGF integ inh | TDP2 inh | IN multimer act | TRFRET interf | IN-LEDGF confirm
O=C(c1cccc(S(=O)(=O)N2CCCC2)c1)N1CCN(c2ccccc2)CC1 | -5 | -6 | nt | 0 | 0 | nt | nt | nt
CCCc1cnc(Nc2nc(C(N)Cc3ccc(OC)cc3)cs2)nc1 (stereo unspecified) | 9 | 8 | -1 | 13* | -12 | -1 | 4 | -8
CCn1c(C)nc2cc(C(=O)N/N=C/c3ccc(O)c(O)c3O)ccc21 | 10 | 3 | 6 | 73* | -10 | 52* | -264 | 70*
CCOc1ccc(/C=C(\C#N)C(=O)NC2CC2)c(OCC)c1 | -3 | -6 | -3 | -2 | -6 | nt | nt | nt
CCC1(CC)Cc2ccccc2-c2nc(NCCCO)[nH]c(=O)c21 | -14 | -16 | 7 | 14* | -11 | 0 | -2 | 6
CC(=O)c1cc(-c2csc(C=O)c2)c(=O)n2c1CCC2 | nt | nt | nt | -2 | -2 | nt | nt | nt
COc1ccc(N2CCN(C(=O)c3ccc4c(c3)[nH]c(=S)n3c5ccccc5nc43)CC2)cc1 | -3 | 2 | 11 | 15* | -19 | 5 | -24 | -8
NS(=O)(=O)c1ccc(CCNC(=O)c2ccc(Cl)nc2)cc1 | 4 | 7 | 1 | 16* | -8 | 0 | 2 | -8
COc1cc(NC(=O)CN2CCCCCC2)cc(OC)c1 | 4 | 4 | nt | 19* | 2 | 1 | -2 | -11
COc1cc(/C=C2/C(=O)N(c3cccc(Br)c3)N=C2C)cc(OC)c1O | 14 | 4 | 16 | 2 | 8 | nt | nt | nt
CCOC(=O)c1ccccc1NC(=O)CSc1ncc(C(=O)OCC)c(N)n1 | -1 | -12 | nt | -1 | 6 | nt | nt | nt
CCC/C(C(=O)NCCO)=C1/c2ccccc2C(=O)N1c1ccccc1 | 2 | -13 | 0 | 18* | 9 | -3 | 11 | 3
Cc1ccc(S(=O)(=O)N2CCCCC2)cc1NC(=O)CSc1ccc2c(c1)OCCO2 | 3 | 1 | nt | -2 | -10 | nt | nt | nt
COc1ccc(NC(=O)CN2CC(c3ccccc3)CC2=O)cc1OC (stereo unspecified) | -5 | 5 | 2 | -1 | 0 | nt | nt | nt
